Screening results from PubChem BioAssay.
In the library only some 5.8% were active in any assay of this set; here they are far more common.
PLK1 inh: human PLK1 kinase inhibitors, primary screen, biochemical, TR-FRET; Serine/threonine-protein kinase PLK1 (Homo sapiens), P53350; recombinant PLK1 kinase, TR-FRET peptide phosphorylation; inhibition, % at 10 µM; hit rate 0.53% among 97,000; AID 619, 2007;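 active means inhibition of 50% or more in the single-concentration screen; inactive means inhibition below 50%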;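 further: 0% = DMSO max control and 100% = H-89 dihydrochloride min control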
Plk1 PBD FP: Plk1 polo box domain binding inhibitors, primary screen, biochemical, fluorescence polarization | Serine/threonine-protein kinase PLK1 (Homo sapiens), P53350 | Plk1 PBD phosphopeptide binding | inhibition, %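 (tested at about 20 µM)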 | hit rate 0.13% among 97,000 | AID 693, 2007; in the data active means inhibition above about 34%, passing the limit was not always enough
Cav3 T inh: Cav3.2 calcium influx blockers – cell-based, Fluo-4 calcium fluorescence, FDSS, MLSMR library, primary screen; Voltage-dependent T-type calcium channel subunit alpha-1H (Homo sapiens), O95180; Cav3.2-expressing cells; active compounds read low; B-score at 10 µM; hit rate 4% among 100,000; AID 449739, 2010;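 active means single-dose well whose peak fluorescence ratio is a statistical outlier from its plate by either plate-standardised score or position-corrected B-score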
Rev-RRE block: HIV-1 Rev-RRE binding inhibitors, primary screen, biochemical, FRET, protein-RNA interaction; inhibition, % at 8 µM; hit rate 0.79% among 97,000; AID 704, 2007; Rev peptide-RRE RNA binding; P05866;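 active means inhibition above the screen-wide mean plus 3 SD, cut at about 35% in these data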;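 further: 0% = median DMSO wells and 100% = median Neomycin B control wells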
Target sequence (P05866 whole entry, looked up): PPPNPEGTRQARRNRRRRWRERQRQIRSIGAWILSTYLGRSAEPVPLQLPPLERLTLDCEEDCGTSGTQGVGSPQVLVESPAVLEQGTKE
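Assay system: labelled RRE RNA duplex and labelled Rev peptide / Medium: HEPES pH 7.5 salt buffer with EDTA / Reagent: labelled Rev peptide / Schedule: 5 + 15 min at 25 °C / Signal: FRET, excitation 480 nm, emission 540 nm donor and 671 nm acceptor / Benchmarks: DMSO and neomycin B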
FAK blocker: FAK kinase inhibitors, primary screen, biochemical; biochemical FAK kinase activity assay; inhibition, %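 (tested at 7 µM)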; hit rate 0.84% among 97,000; AID 727, 2007; in the data active means inhibition above about 19%;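 further: 0% = DMSO and 100% = reference compound high control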
PTK2B oligo ant: antagonists of Pyk2 self-association, primary screen, Q293 cells, FERM NanoBiT luminescence, HTS; active compounds read low; z-score (the deposit names both 25 µM and 10 µM); hit rate 0.83% among 99,000;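 active means Z-score of -3 or lower, scaled per plate to the spread of control and sample wells; inactive means z-score above -3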;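 further: negative z-score means lost luminescence so less FERM oligomerization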
An asterisk follows results filed as active.

How did COc1ccc(OC)c(C2C3CN(C(C)C)CC=C3C(C#N)=C(N)C2(C#N)C#N)c1 (stereo unspecified) do in these assays?
PLK1 inh: -7; Plk1 PBD FP: -36; Cav3 T inh: 0.24; Rev-RRE block: 82*; FAK blocker: 1; PTK2B oligo ant: -0.3

What do the screens show for `CCNC1=C(Cl)C(=O)c2ccccc2C1=O`?
PLK1 inh: 12; Plk1 PBD FP: -9; Cav3 T inh: 1.4; Rev-RRE block: -3; FAK blocker: -1; PTK2B oligo ant: -0.72

What do the screens show for `CC(C)C(=O)Nc1ccc(-c2csc(-c3ccccc3)n2)cc1`?
PLK1 inh: -9; Plk1 PBD FP: -23; Cav3 T inh: 0.51; Rev-RRE block: 3; FAK blocker: -4; PTK2B oligo ant: 0.03

What do the screens show for `CCOC(=O)C(Sc1nn(C)c(=S)s1)C(C)=O` (stereo unspecified)?
PLK1 inh: 4; Plk1 PBD FP: -14; Cav3 T inh: -0.15; Rev-RRE block: 4; FAK blocker: 2; PTK2B oligo ant: 0.38

What do the screens show for `O=C(CCCCCN1C(=O)C2C3C=CC(C3)C2C1=O)Nc1nccs1` (stereo unspecified)?
PLK1 inh: 62*; Plk1 PBD FP: -9; Cav3 T inh: 0.16; Rev-RRE block: 5; FAK blocker: -4

Results for CC1=C(C)CS(=O)N(S(=O)(=O)c2ccc(Cl)cc2)C1 (stereo unspecified) ?
PLK1 inh: -3; Plk1 PBD FP: -7; Cav3 T inh: -7.4*; Rev-RRE block: 4; FAK blocker: -3; PTK2B oligo ant: -0.58

How did COc1ccc(CNC(=O)C(=O)NCC2OCCN2S(=O)(=O)c2cccs2)cc1 (stereo unspecified) do in these assays?
Cav3 T inh: -4.9*

Results for Cc1cc(C)nc(N(C#N)S(=O)(=O)c2ccccc2Cl)n1 ?
PLK1 inh: -11; Plk1 PBD FP: 6; Cav3 T inh: 1.6; Rev-RRE block: 6; FAK blocker: 0; PTK2B oligo ant: 0.72

Results for Cc1[nH]nc(-c2ccc(OCc3cnn(-c4ccccc4)c3)c(C)c2O)c1Oc1ccccc1 ?
PLK1 inh: -8; Plk1 PBD FP: 14; Cav3 T inh: 0.98; Rev-RRE block: 17; FAK blocker: 0; PTK2B oligo ant: -0.5

Results for CC(=O)Oc1ccc2c(C)cc(=O)oc2c1C(=O)c1ccccc1 ?
PTK2B oligo ant: -0.07

Results for CN1CC=C2C(C#N)=C(N)C(C#N)(C#N)C(c3cccc(Cl)c3Cl)C2C1 (stereo unspecified) ?
Cav3 T inh: -0.24; PTK2B oligo ant: -0.17

How did O=C(c1nn(Cc2ccccc2)c(=O)c2ccccc12)N1CCc2ccccc2C1 do in these assays?
PLK1 inh: -15; Plk1 PBD FP: 21; Cav3 T inh: -4*; Rev-RRE block: 1; FAK blocker: 3; PTK2B oligo ant: 1.2

Results for Cc1ccc2nc(N/N=C\c3ccc([N+](=O)[O-])o3)nc(-c3ccccc3)c2c1 ?
PLK1 inh: -12; Plk1 PBD FP: -8; Rev-RRE block: 58*; FAK blocker: 16; PTK2B oligo ant: -4*

What do the screens show for `Cc1nn(-c2ccccc2)c(Cl)c1C(=O)OC(C)C(=O)NC(=O)NC1CCCCC1` (stereo unspecified)?
PLK1 inh: -1; Plk1 PBD FP: -13; Cav3 T inh: -2.3; Rev-RRE block: 5; FAK blocker: 5; PTK2B oligo ant: -4.2*

Results for O=C(O)CCC(=O)Nc1ccc(-c2nnc(-c3ccco3)o2)cc1 ?
PLK1 inh: 53*; Plk1 PBD FP: 12; Rev-RRE block: 5; FAK blocker: -1
